Screening results (PubChem BioAssay)
In the library only some 1.9% were active in any assay of this set; here they are far more common.
NPY-Y2 antag – blocks the human neuropeptide Y Y2 receptor | P49146 | NPY-Y2 expressing cells, antagonist mode | inhibition, % at 2.7 µM | 140,000 compounds, 0.99% hits | AID 793; in the data active = inhibition above about 17%
NPY2 pot ag – potentiators or agonists of human neuropeptide Y receptor Y2; P49146; cells expressing NPY-Y2, potentiator/agonist read-out; activation, % at 3.6 µM; 220,000 compounds, 0.45% hits; AID 1359; in the data active = activation above about 27%;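 note: cells stimulated with NPY near EC25 plus isoproterenol at EC100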
NPY Y1 blocker – antagonists of human neuropeptide Y receptor Y1; P25929; 200,000 compounds, 1% hits; HEK293-CNG Y1 cells, membrane potential fluorescence; NPY at EC95, then isoproterenol; inhibition, % at 3.6 µM;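 active = inhibition above the campaign mean inhibition of all tested compounds plus 3 SD, cut at about 20% in these data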
Target sequence (P25929 whole entry, looked up): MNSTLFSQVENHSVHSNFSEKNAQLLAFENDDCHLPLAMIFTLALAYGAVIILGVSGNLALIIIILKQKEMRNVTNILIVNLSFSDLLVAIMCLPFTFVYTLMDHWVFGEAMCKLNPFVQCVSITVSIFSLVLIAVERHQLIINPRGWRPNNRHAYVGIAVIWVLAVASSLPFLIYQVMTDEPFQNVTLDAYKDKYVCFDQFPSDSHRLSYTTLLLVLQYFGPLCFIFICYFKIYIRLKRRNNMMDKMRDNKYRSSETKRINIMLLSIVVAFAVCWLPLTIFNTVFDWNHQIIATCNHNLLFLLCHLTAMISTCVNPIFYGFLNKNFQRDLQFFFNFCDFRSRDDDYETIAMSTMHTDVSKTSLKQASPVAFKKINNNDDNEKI
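Test system: HEK293 cells co-expressing NPY Y1 receptor and cyclic-nucleotide gated channel; Also added: NPY (25 nM), isoproterenol (1 µM), Ro 20-1724 (25 µM); Compound dosing: one concentration, 3.6 µM, in 0.4% DMSO; Timing: dye 3 h, compound 60 min room temperature, stimulation 45 min; Technique: Membrane-potential fluorescent dye readout.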
NPY1 pot ag – human NPY-Y1 potentiation or agonism, primary screen | P25929 | NPY-Y1 expressing cells, potentiator/agonist activation | activation, % at 3.6 µM | 220,000 compounds, 0.37% hits; in the data active = activation above about 33%, passing the limit was not always enough;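 note: cells stimulated with NPY at EC10 then isoproterenol at EC100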
NPY-Y1 antag ct – antagonizes human NPY-Y1, counter-screen to NPY-Y2 antagonists | shares compounds with NPY-Y2 antag | cell-based NPY-Y1 antagonism counterscreen | inhibition, % at 3.6 µM | 710 compounds, 19% hits | AID 1256; in the data active = inhibition above about 20%;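 note: cells challenged with NPY then isoproterenol with cAMP sensed through a CNG channel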
NPY-Y2 ant conf – human NPY-Y2 antagonism, confirmation; AID 1257; inhibition, % at 2.8 µM; 710 compounds, 32% hits; shares compounds with NPY-Y2 antag; HEK293 NPY-Y2 CNG channel, membrane potential fluorescence;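 active = mean inhibition of triplicate wells above the hit cutoff set in the primary screen, cut at about 17% in these data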
Of the large screens only hits and unclear results are named; the others gave an inactive call (follow-up assays come after a bar, where shown).

Cc1ccc(C(=O)c2c(C)oc3c2C(=O)C(=O)c2ccccc2-3)cc1	none
O=C(NCCc1ccccc1)C1CCN(C(=O)c2ccc([N+](=O)[O-])cc2)CC1	none (no result: NPY-Y2 antag)
Cc1ccc(SCCNC(=O)/C=C/c2ccc(Cl)cc2)cc1	NPY-Y2 antag 19 | NPY-Y1 antag ct 29 | NPY-Y2 ant conf 39
O=C(CCc1nc(-c2cccs2)no1)NCc1ccc(F)cc1Cl	none
COc1ccc(N2CCN(Cc3nc4c(c(=O)n(C)c(=O)n4C)n3Cc3cccc(C)c3)CC2)cc1	NPY-Y2 antag 24 | NPY-Y1 antag ct inactive | NPY-Y2 ant conf inactive
O=c1c2ccccc2nnn1CSc1ccccc1	NPY-Y2 antag 24 | NPY-Y1 antag ct inactive | NPY-Y2 ant conf inactive
N#Cc1nc(Cc2ccccc2)oc1N1CCN(c2ccccc2)CC1	none
CCNc1cc(Cl)nc(SC)n1	NPY-Y2 antag 25 | NPY-Y1 antag ct inactive | NPY-Y2 ant conf inactive
Cc1ccc(N2C(=O)CSC2c2ccc3c(c2)OCO3)cc1 (centres undefined)	NPY-Y2 antag 18 | NPY-Y1 antag ct inactive | NPY-Y2 ant conf inactive
COc1cccc(CNc2nc3ccccc3n2CCN2CCCCC2)c1	NPY-Y2 antag 19 | NPY-Y1 antag ct inactive | NPY-Y2 ant conf inactive
Cc1nn(Cc2ccccc2)c(Cl)c1/C=C/C(=O)OC(C(=O)NC(N)=O)C(C)C (centres undefined)	none (no result: NPY-Y2 antag)
COC(=O)c1sccc1NC(=O)CC1C(=O)NCCN1C(=O)c1ccc(F)cc1 (centres undefined)	none (no result: NPY-Y2 antag, NPY Y1 blocker)
CN1CCN(c2ccccc2NC(=O)c2ccc(-c3ccc(Cl)cc3Cl)o2)CC1	NPY-Y2 antag 17 | NPY-Y1 antag ct inactive | NPY-Y2 ant conf 25
Cc1cccc(-c2noc(CN(C(=O)C(c3ccccc3)c3ccccc3)C(C)C)n2)c1	NPY-Y2 antag 17 | NPY-Y1 antag ct inactive | NPY-Y2 ant conf inactive
C/C(=N\OC(=O)c1ccc(OC(C)C)cc1)c1ccc(C)c(C)c1	NPY-Y2 antag 21.8 | NPY-Y1 antag ct inactive | NPY-Y2 ant conf 30.2
Nc1c(C(=O)N/N=C/c2ccc([N+](=O)[O-])cc2)sc2nnc(-c3ccccc3)c(-c3ccccc3)c12	none (no result: NPY-Y2 antag, NPY Y1 blocker)
O=C(COC(=O)/C=C/c1ccc(F)cc1)Nc1ccccc1-c1ccccc1	NPY-Y2 antag 17.8 | NPY-Y1 antag ct inactive | NPY-Y2 ant conf inactive
COc1ccc(C(=O)NCC(=O)N/N=C(C)\C=C\c2ccccc2)cc1OC	none (no result: NPY-Y2 antag)
O=c1ccn(Cc2ccc(F)cc2)c2ccnc(C(F)(F)F)c12	none
CCOc1ccccc1-c1nc(-c2ccc(NC(=O)Cc3ccccc3OC)cc2)no1	none
CCOc1ccc(C(CC(=O)O)NC(=O)c2sc3ccccc3c2Cl)cc1 (centres undefined)	NPY-Y2 antag 19 | NPY-Y1 antag ct 22 | NPY-Y2 ant conf 28
O=C(Nc1cccn(Cc2c(Cl)cccc2Cl)c1=O)c1ccccc1Cl	NPY-Y2 antag 23 | NPY-Y1 antag ct inactive | NPY-Y2 ant conf inactive
c1ccc(OCCSc2nc3ccccc3[nH]2)cc1	none
C[C@H](NC(=O)c1nc[nH]c1C(=O)NCCCCCNC(=O)OC(C)(C)C)C(=O)OCc1ccccc1	none (no result: NPY-Y2 antag)
Cc1onc(-c2c(Cl)cccc2Cl)c1C(=O)N=C(N)N1CC(C)OC(C)C1 (centres undefined)	none (no result: NPY-Y2 antag, NPY Y1 blocker)
O=C(COc1ccccc1CNCc1ccccc1)Nc1ccccc1	NPY-Y2 antag 21 | NPY-Y1 antag ct inactive | NPY-Y2 ant conf 25
CCCCNC(=O)c1onc(CSc2cccc(F)c2)c1C(=O)O	none
Cc1ccccc1OCCCSc1nc2ccccc2[nH]1	NPY-Y2 antag 17 | NPY-Y1 antag ct inactive | NPY-Y2 ant conf inactive
COc1cc(C=O)ccc1Oc1nc(Nc2ccc(F)cc2F)nc(N2CCOCC2)n1	none (no result: NPY-Y2 antag)
Cc1cc(C(F)(F)F)nc(SCC(=O)c2cccc([N+](=O)[O-])c2)n1	NPY-Y2 antag 19 | NPY-Y1 antag ct inactive | NPY-Y2 ant conf inactive
Cc1ccc(N(C)S(=O)(=O)c2cccc(C(=O)Nc3nnc(C4CC4)s3)c2)cc1	none (no result: NPY-Y2 antag)
CCCc1nnc2n1N=C(c1ccc(OC)c(OC)c1)CS2	NPY-Y2 antag 19.4 | NPY-Y1 antag ct inactive | NPY-Y2 ant conf inactive
CCOC(=O)c1c(CSC(=N)N)n(-c2ccc(Br)cc2)c2cc(Br)c(OC(C)=O)cc12	NPY-Y2 antag 26, NPY2 pot ag 74, NPY1 pot ag 81 | NPY-Y1 antag ct inactive | NPY-Y2 ant conf inactive
COc1ccc(N2CCN(c3nc4c(c(=O)n(C)c(=O)n4C)n3Cc3ccccc3)CC2)cc1	none
COc1ccc(Cn2nnnc2C(c2cccs2)N2CCN(c3ccc([N+](=O)[O-])cc3)CC2)cc1 (centres undefined)	none
C/C(=N\Nc1ccc([N+](=O)[O-])cc1)c1ccc(C#N)cc1	none (no result: NPY-Y2 antag, NPY Y1 blocker)
